According to ChEMBL document CHEMBL5380787, “Optimized M24B Aminopeptidase Inhibitors for CARD8 Inflammasome Activation” (J Med Chem, 2023):
Active and inactive are the calls of the source. The rule behind the calls is not given here.

Legend:
[1] = tested on: MV4-11; assay: Induction of pyroptosis in human MV4-11 cells assessed as GSDMD cleavage at 20 uM incubated for 24 hrs by immunoblot analysis; type: functional, cell-based
Method in brief: (§1)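 Cells (MV4;11, OCI-AML2 or THP-1; WT or the knockout named) plated at 5 × 10^5 cells/well and exposed to 20 μM compound for 24 h. LDH in the supernatant was measured relative to a Triton X-100 lysis control. For immunoblots, cells were washed in PBS, sonicated, protein-normalized, run on SDS-PAGE and probed for GSDMD cleavage. n = 3.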

[2] = tested on: THP-1; assay: Induction of pyroptosis in human THP-1 cells assessed as LDH release at 20 uM incubated for 24 hrs; type: functional, cell-based; method in brief: as §1
[3] = biological target: T1, Xaa-Pro dipeptidase (Homo sapiens) (UniProt P12955); assay: Inhibition of recombinant human PEPD using Ala-Pro as substrate assessed as alanine release by measuring increase in fluorescense signal at 1 uM by fluorescence based analysis relative to control
T1 sequence (whole entry): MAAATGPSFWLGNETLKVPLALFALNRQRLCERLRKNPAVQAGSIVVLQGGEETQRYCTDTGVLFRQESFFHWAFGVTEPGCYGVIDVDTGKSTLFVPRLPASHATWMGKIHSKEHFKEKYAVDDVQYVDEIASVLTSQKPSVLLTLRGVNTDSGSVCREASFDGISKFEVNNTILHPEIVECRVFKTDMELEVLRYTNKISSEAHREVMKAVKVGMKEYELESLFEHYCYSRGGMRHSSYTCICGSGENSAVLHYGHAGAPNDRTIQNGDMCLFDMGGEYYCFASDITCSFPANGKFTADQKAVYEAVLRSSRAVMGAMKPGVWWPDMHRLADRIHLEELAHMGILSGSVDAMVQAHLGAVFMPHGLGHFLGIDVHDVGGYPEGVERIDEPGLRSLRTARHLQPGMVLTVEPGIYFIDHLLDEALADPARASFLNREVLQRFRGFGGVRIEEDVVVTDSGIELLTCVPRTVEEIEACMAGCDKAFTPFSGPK
Method in brief: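 Recombinant human PEPD at 50 nM was incubated with Ala-Pro at 40 μM final and compound. Released alanine was detected by coupled alanine transaminase/pyruvate oxidase conversion to H2O2 and resorufin fluorescence (Ex/Em 535/587 nm) at 25 °C.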

[4] = tested on: THP-1; assay: Induction of pyroptosis in CARD8 knockout human THP-1 cells harboring dox-inducible […] E274R mutant assessed as GSDMD cleavage at 20 uM pretreated with doxycycline for 16 hrs followed by compound addition and measured after 6 hrs by immunoblot analysis; type: functional, cell-based
Method in brief: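 CARD8−/− THP-1 cells carrying a doxycycline-inducible CARD8 E274R mutant were exposed or not to DOX at 100 ng/mL for 16 h. Compound was then added at 20 μM for 6 h, followed by LDH release and immunoblot analysis.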

[5] = tested on: MV4-11; assay: Cytotoxicity against human MV4-11 cells assessed as reduction in cell viability at 1 uM incubated for 24 hrs by celltiter-glo assay relative to control; type: functional
Method in brief: (§2)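 Single-dose viability screen. MV4;11 or OCI-AML2 cells at 2000 cells/well were exposed to 1 μM compound for 24 h. Viability was read by CellTiter-Glo luminescence and expressed as percent inhibition. Values are means of three biological replicates.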

[6] = tested on: BMDM; assay: Induction of pyroptosis in C57BL/6J mouse BMDM cells expressing NLRP1A and NLRP1B allele 2 assessed as GSDMD clevage at 20 uM incubated for 24 hrs by immunoblot analysis; type: functional, cell-based
Method in brief: (§3)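 Bone marrow cells from femurs and tibias of 7–12-week-old C57BL/6J mice were RBC-lysed and differentiated for 6 days at 37 °C in DMEM with 10% FBS and 15–20% L-cell medium, then replated. Cells were exposed to 20 μM compound for 24 h. Read-outs were LDH release against a lysis control and GSDMD immunoblot.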

[7] = tested on: OCI-AML2; assay: Induction of cell death in human OCI-AML2 cells assessed as reduction in cell viability incubated for 24 hrs by celltiter-glo assay; type: functional, cell-based
Method in brief: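 OCI-AML2 cells, WT or CARD8−/−, were grown in RPMI 1640 with 10% FBS and plated at 2000 cells/well. Compound was added over a range of concentrations for 24 h, and viability was then read by CellTiter-Glo luminescence. Means ± SEM, n = 3.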

[8] = tested on: OCI-AML2; assay: Induction of pyroptosis in CARD8 knockout human OCI-AML2 cells assessed as GSDMD cleavage at 20 uM incubated for 24 hrs by immunoblot analysis; type: functional, cell-based; method in brief: as §1
[9] = tested on: THP-1; assay: Induction of pyroptosis in PEPD knockout human THP-1 cells assessed as GSDMD clevage at 20 uM incubated for 24 hrs by immunoblot analysis; type: functional, cell-based; method in brief: as §1
[10] = tested on: THP-1; assay: Induction of pyroptosis in DPP8/9 knockout human THP-1 cells assessed as GSDMD clevage at 20 uM incubated for 24 hrs by immunoblot analysis; type: functional, cell-based; method in brief: as §1
[11] = tested on: RAW264.7; assay: Induction of pyroptosis in mouse RAW264.7 cells expressing NLRP1B allele 1 assessed as LDH release at 20 uM incubated for 24 hrs; type: functional, cell-based
Method in brief: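 RAW264.7 cells, grown in DMEM with 10% FBS, plated at 5 × 10^5 cells/well and exposed to 20 μM compound for 24 h. Supernatant LDH was measured relative to a Triton X-100 lysis control; lysates were immunoblotted for GSDMD cleavage. n = 3.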

[12] = tested on: THP-1; assay: Induction of pyroptosis in DPP8/9 knockout human THP-1 cells assessed as LDH release at 20 uM incubated for 24 hrs; type: functional, cell-based; method in brief: as §1
[13] = tested on: MV4-11; assay: Induction of pyroptosis in CARD8 knockout human MV4-11 cells assessed as LDH release at 20 uM incubated for 24 hrs; type: functional, cell-based; method in brief: as §1
[14] = Stability of the compound in human MV4-11 cells assessed as de-esterification by measuring parent compound remaining measured after 24 hrs by LC-MS analysis; type: ADME, cell-based; conditions: read-out: Stability
Method in brief: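 Compound was incubated in conditioned medium from MV4;11 cells for 24 h at 37 °C, and LC/MS then measured intact ester remaining and the de-esterified free acid. n = 3, mean ± SEM.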

[15] = tested on: OCI-AML2; assay: Cytotoxicity against human OCI-AML2 cells assessed as reduction in cell viability at 1 uM incubated for 24 hrs by celltiter-glo assay relative to control; type: functional; method in brief: as §2
[16] = tested on: THP-1; assay: Induction of pyroptosis in human THP-1 cells assessed as GSDMD cleavage at 20 uM incubated for 24 hrs by immunoblot analysis; type: functional, cell-based; method in brief: as §1
[17] = tested on: THP-1; assay: Induction of pyroptosis in CARD8 knockout human THP-1 cells assessed as LDH release at 20 uM incubated for 24 hrs; type: functional, cell-based; method in brief: as §1
[18] = tested on: BMDM; assay: Induction of pyroptosis in C57BL/6J mouse BMDM cells expressing NLRP1A and NLRP1B allele 2 assessed as LDH release at 20 uM incubated for 24 hrs; type: functional, cell-based; method in brief: as §3
[19] = tested on: MV4-11; assay: Induction of cell death in human MV4-11 cells assessed as increase in PI uptake at 6.25 uM incubated for 6 hrs by PI staining based fluorescence analysis; type: functional
Method in brief: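 PI flux assay. 2 × 10^4 MV4;11 (WT, CARD8−/− or CASP1−/−) or OCI-AML2 cells in RPMI were given compound at 6.25 μM plus PI at 10 μM final. Fluorescence (Ex/Em 535/617 nm) was read every 5 min at 37 °C for 6 h, baseline-corrected to DMSO and normalized to the maximum response. n = 3.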

Compound | Activity [1] | Activity [2] | inhibition [3] [%] | Activity [4] | Activity [5] [%] | Activity [6] | Activity [7] | Activity [8] | Activity [9] | Activity [10] | Activity [11] | Activity [12] | Activity [13] | remaining at 24 h [14] [%] | Activity [15] [%] | Activity [16] | Activity [17] | Activity [18] | Activity [19]
COC(=O)[C@@H]1CCCN1C(=O)[C@@H](O)[C@H](N)CC(C)C | Active | Active | 48 | inactive | 72 | inactive | Active | inactive | Active | inactive | inactive | inactive | inactive | 50 | 42 | Active | inactive | inactive | Active
COC(=O)[C@H](CC(C)C)NC(=O)[C@@H]1CCCN1C(=O)[C@@H](O)[C@H](N)CC(C)C | Active | Active | 60 | inactive | 45 | inactive | Active | inactive | Active | inactive | inactive | inactive | inactive |  | 37 | Active | inactive | inactive | Active
